Results on two compounds are retold here after ChEMBL document CHEMBL1137218, “Long hydrocarbon chain ether diols and ether diacids that favorably alter lipid disorders in vivo” (J Med Chem, 2004).

Assay [1] concerns Rattus norvegicus. Kind of assay: Blood glucose levels in female obese rats two weeks post treatment at 3 mg/kg oral dose; pretreatment value = 117 mg/dL. It counts as functional.
Assay [2] has as its system Rattus norvegicus. Put plainly: Serum Triglyceride levels in female obese rats one week post treatment at 100 mg/kg oral dose; pretreatment value = 746 mg/dL. It counts as functional.
Assay [3] deals with Rattus norvegicus. Put plainly: Serum Triglyceride levels in female obese rats one week post treatment at 30 mg/kg oral dose; pretreatment value = 1240 mg/dL. The format is functional.
Assay [4] deals with Rattus norvegicus. Kind of assay: Serum Triglyceride levels in female obese rats two weeks post treatment at 10 mg/kg oral dose; pretreatment value = 943 mg/dL. It counts as functional.
Assay [5] relates to Rattus norvegicus. Kind of assay: Blood glucose levels in female obese rats one week post treatment at 10 mg/kg oral dose; pretreatment value = 112 mg/dL. It counts as functional.
Assay [6] concerns Rattus norvegicus. Put plainly: Serum Triglyceride levels in female obese rats two weeks post treatment at 3 mg/kg oral dose; pretreatment value = 769 mg/dL. It counts as functional.
Assay [7] has as its system Rattus norvegicus. Put plainly: Serum HDL cholesterol levels in female obese rats one week post treatment at 30 mg/kg oral dose; pretreatment value = 42 mg/dL. It counts as functional.
Assay [8] relates to Rattus norvegicus. Kind of assay: Serum Triglyceride levels in female obese rats two weeks post treatment at 30 mg/kg oral dose; pretreatment value = 1240 mg/dL. It counts as functional.
The subject of assay [9] is Rattus norvegicus. Put plainly: Serum HDL cholesterol levels in female obese rats one week post treatment at 100 mg/kg oral dose; pretreatment value = 59 mg/dL. The format is functional.
Assay [10] has as its system Rattus norvegicus. Kind of assay: Blood glucose levels in female obese rats two weeks post treatment at 30 mg/kg oral dose; pretreatment value = 109 mg/dL. The format is functional.
In assay [11] the test system is Rattus norvegicus. Put plainly: Serum HDL cholesterol levels in female obese rats two weeks post treatment at 100 mg/kg oral dose; pretreatment value = 59 mg/dL. It counts as functional.
Assay [12] relates to Rattus norvegicus. Kind of assay: Insulin levels in female obese rats two weeks post treatment at 30 mg/kg oral dose; pretreatment value = 9.3 ng/mL. The format is functional.
Assay [13] deals with Rattus norvegicus. Kind of assay: Serum NEFA levels in female obese rats one week post treatment at 10 mg/kg oral dose; pretreatment value = 1.2 mg/dL. It counts as functional.
Assay [14] concerns Rattus norvegicus. Kind of assay: Serum NEFA levels in female obese rats one week post treatment at 30 mg/kg oral dose; pretreatment value = 1.3 mg/dL. The format is functional.
Assay [15] relates to Rattus norvegicus. Kind of assay: Insulin levels in female obese rats one week post treatment at 3 mg/kg oral dose; pretreatment value = 12.9 ng/mL. It counts as functional.
For assay [16], the system named is Rattus norvegicus. Kind of assay: Insulin levels in female obese rats two weeks post treatment at 10 mg/kg oral dose; pretreatment value = 8.2 ng/mL. It counts as functional.
Assay [17] relates to Rattus norvegicus. Put plainly: Blood glucose levels in female obese rats one week post treatment at 3 mg/kg oral dose; pretreatment value = 117 mg/dL. It counts as functional.
For assay [18], the system named is Rattus norvegicus. Kind of assay: Serum Non-HDL cholesterol levels in female obese rats one week post treatment at 3 mg/kg oral dose; pretreatment value = 21 mg/dL. It counts as functional. In outline: (§1)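 Female obese Zucker fatty rats (10–12 weeks, 400–500 g), once-daily oral gavage in 20% EtOH/80% PEG-200 (v/v) for up to 14 days. Serum drawn after a 6 h fast, pre-dose and at days 7 and 14. Non-HDL cholesterol is serum total cholesterol times the percent area of the non-HDL peaks in a Superose 6HR gel-filtration profile with on-line cholesterol detection. n = 4 per dose.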

Assay [19] relates to Rattus norvegicus. Put plainly: Serum Non-HDL cholesterol levels in female obese rats one week post treatment at 10 mg/kg oral dose; pretreatment value = 25 mg/dL. It counts as functional. In outline:
as §1

For assay [20], the system named is Rattus norvegicus. Put plainly: Serum Non-HDL cholesterol levels in female obese rats two weeks post treatment at 3 mg/kg oral dose; pretreatment value = 21 mg/dL. It counts as functional. In outline:
as §1

The test system of assay [21] is Rattus norvegicus. Put plainly: Serum Non-HDL cholesterol levels in female obese rats two weeks post treatment at 10 mg/kg oral dose; pretreatment value = 25 mg/dL. The format is functional. In outline:
as §1

In assay [22] the test system is Rattus norvegicus. Kind of assay: Blood glucose levels in female obese rats two weeks post treatment at 3 mg/kg oral dose; pretreatment value = 115 mg/dL. It counts as functional.
Assay [23] deals with Rattus norvegicus. Put plainly: Serum Triglyceride levels in female obese rats one week post treatment at 30 mg/kg oral dose; pretreatment value = 1004 mg/dL. The format is functional.
Assay [24] relates to Rattus norvegicus. Put plainly: Serum Triglyceride levels in female obese rats two weeks post treatment at 3 mg/kg oral dose; pretreatment value = 1111 mg/dL. It counts as functional.
Assay [25] deals with Rattus norvegicus. Put plainly: Serum NEFA levels in female obese rats two weeks post treatment at 100 mg/kg oral dose; pretreatment value = 1.2 mg/dL. The format is functional.
The subject of assay [26] is Rattus norvegicus. Kind of assay: Blood glucose levels in female obese rats one week post treatment at 30 mg/kg oral dose; pretreatment value = 106 mg/dL. The format is functional.
In assay [27] the test system is Rattus norvegicus. Kind of assay: Serum HDL cholesterol levels in female obese rats one week post treatment at 30 mg/kg oral dose; pretreatment value = 49 mg/dL. It counts as functional.
Assay [28] has as its system Rattus norvegicus. Put plainly: Serum HDL cholesterol levels in female obese rats two weeks post treatment at 3 mg/kg oral dose; pretreatment value = 57 mg/dL. It counts as functional.
For assay [29], the system named is Rattus norvegicus. Kind of assay: Serum Triglyceride levels in female obese rats one week post treatment at 100 mg/kg oral dose; pretreatment value = 1068 mg/dL. The format is functional.
The subject of assay [30] is Rattus norvegicus. Put plainly: Serum Triglyceride levels in female obese rats two weeks post treatment at 10 mg/kg oral dose; pretreatment value = 1185 mg/dL. It counts as functional.
Assay [31] relates to Rattus norvegicus. Put plainly: Serum HDL cholesterol levels in female obese rats two weeks post treatment at 30 mg/kg oral dose; pretreatment value = 49 mg/dL. The format is functional.
Assay [32] relates to Rattus norvegicus. Kind of assay: Serum Triglyceride levels in female obese rats two weeks post treatment at 100 mg/kg oral dose; pretreatment value = 1068 mg/dL. It counts as functional.
Assay [33] has as its system Rattus norvegicus. Put plainly: Blood glucose levels in female obese rats two weeks post treatment at 10 mg/kg oral dose; pretreatment value = 110 mg/dL. It counts as functional.
The test system of assay [34] is Rattus norvegicus. Put plainly: Blood glucose levels in female obese rats two weeks post treatment at 30 mg/kg oral dose; pretreatment value = 106 mg/dL. The format is functional.
Assay [35] has as its system Rattus norvegicus. Put plainly: Serum HDL cholesterol levels in female obese rats two weeks post treatment at 100 mg/kg oral dose; pretreatment value = 58 mg/dL. It counts as functional.
Assay [36] concerns Rattus norvegicus. Put plainly: Serum NEFA levels in female obese rats one week post treatment at 10 mg/kg oral dose; pretreatment value = 1.4 mg/dL. The format is functional.
Assay [37] relates to Rattus norvegicus. Kind of assay: Insulin levels in female obese rats one week post treatment at 10 mg/kg oral dose; pretreatment value = 8.8 […]. It counts as functional.
The test system of assay [38] is Rattus norvegicus. Kind of assay: Insulin levels in female obese rats one week post treatment at 100 mg/kg oral dose; pretreatment value = 8.6 ng/mL. It counts as functional.
Assay [39] has as its system Rattus norvegicus. Put plainly: Serum NEFA levels in female obese rats two weeks post treatment at 10 mg/kg oral dose; pretreatment value = 1.4 mg/dL. It counts as functional.
Assay [40] concerns Rattus norvegicus. Put plainly: Serum NEFA levels in female obese rats two weeks post treatment at 30 mg/kg oral dose; pretreatment value = 1.2 mg/dL. It counts as functional.
The subject of assay [41] is Rattus norvegicus. Put plainly: Serum Non-HDL cholesterol levels in female obese rats one week post treatment at 3 mg/kg oral dose; pretreatment value = 29 mg/dL. The format is functional. In outline: as §1
Assay [42] has as its system Rattus norvegicus. Kind of assay: Blood glucose levels in female obese rats one week post treatment at 10 mg/kg oral dose; pretreatment value = 110 mg/dL. It counts as functional.
The subject of assay [43] is Rattus norvegicus. Kind of assay: Serum Non-HDL cholesterol levels in female obese rats one week post treatment at 10 mg/kg oral dose; pretreatment value = 33 mg/dL.
Assay [44] concerns Rattus norvegicus. Put plainly: Serum Non-HDL cholesterol levels in female obese rats two weeks post treatment at 10 mg/kg oral dose; pretreatment value = 33 mg/dL.

Regarding `CC(C)(CO)CCCCOCCCCC(C)(C)CO`, the Activity in the assay on Rattus norvegicus [1] worked out at 119 mg/dL; in the assay on Rattus norvegicus [2], 174 mg/dL; with Rattus norvegicus [3], 271 mg/dL; in the assay on Rattus norvegicus [4] it was 706 mg/dL; in the assay on Rattus norvegicus [5] it was 110 mg/dL; with Rattus norvegicus [6] it was 934 mg/dL. For the same compound, the Activity in the assay with Rattus norvegicus [7] was found to be 149 mg/dL; with Rattus norvegicus [8] it was 324 mg/dL; with Rattus norvegicus [9] it was 192 mg/dL; with Rattus norvegicus [10] it was 123 mg/dL; in the assay on Rattus norvegicus [11], 263 mg/dL; in the assay on Rattus norvegicus [12], 17.4 ng/mL. The Activity is 1.2 mg/dL in the assay on Rattus norvegicus [13]; 0.76 mg/dL in the assay on Rattus norvegicus [14]; 15.1 ng/mL with Rattus norvegicus [15]; 9 ng/mL in the assay with Rattus norvegicus [16]; 114 mg/dL in the assay with Rattus norvegicus [17]; 26 mg/dL in the assay with Rattus norvegicus [18]. The figures for the Activity in the assay on Rattus norvegicus [19], in the assay on Rattus norvegicus [20] and in the assay on Rattus norvegicus [21] were 30 mg/dL, 29 mg/dL and 43 mg/dL, respectively.
As to `CC(C)(CO)CCCCCOCCCCCC(C)(C)CO`, the Activity in the assay with Rattus norvegicus [22] is 114 mg/dL; in the assay on Rattus norvegicus [23], 191 mg/dL; in the assay with Rattus norvegicus [24] it was 1116 mg/dL; in the assay on Rattus norvegicus [25], 0.7 mg/dL; in the assay on Rattus norvegicus [26], 113 mg/dL; with Rattus norvegicus [27], 128 mg/dL. The Activity was 56 mg/dL with Rattus norvegicus [28]; 83 mg/dL in the assay with Rattus norvegicus [29]; 1420 mg/dL in the assay on Rattus norvegicus [30]; 138 mg/dL in the assay with Rattus norvegicus [31]; 167 mg/dL with Rattus norvegicus [32]; 119 mg/dL in the assay with Rattus norvegicus [33]. Also, the Activity amounted to 141 mg/dL in the assay on Rattus norvegicus [34]; 134 mg/dL in the assay with Rattus norvegicus [35]; 1.3 mg/dL with Rattus norvegicus [36]; 14.8 ng/mL in the assay with Rattus norvegicus [37]; 3.5 ng/mL in the assay with Rattus norvegicus [38]; 1.5 mg/dL in the assay on Rattus norvegicus [39]. Moreover, the Activity was 0.82 mg/dL in the assay on Rattus norvegicus [40]; 26 mg/dL in the assay on Rattus norvegicus [41]; 100 mg/dL with Rattus norvegicus [42]; 40 mg/dL in the assay on Rattus norvegicus [43]; 53 mg/dL with Rattus norvegicus [44].
